Source: PubChem (several laboratories)
sdo1 growth: sdo1-depleted yeast growth rescue; actives 0.21% (n = 140,000); z-score at 10 µM; S. cerevisiae sdo1-depleted JHY4D growth rescue, OD600 30 h; stronger effect = higher value; pdr5 snq2 efflux-pump mutant strain;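 active means z-score above 3 at both the 24 hr and the 30 hr optical density reads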
Yeast growth inh: yeast BB579 growth reduction in restrictive medium. inhibition, % at 10 µM. AID 804. actives 0.51% (n = 140,000). S. cerevisiae BB579 growth, OD615, 48 h;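 active means inhibition above a set limit, 3 SD over the mean compound inhibition, cut at about 44% in these data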
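Test system: Saccharomyces cerevisiae DeaD strain BB579, replicative lifespan model yeast | Buffer or medium: Restrictive CSMM-D medium | Doses: One dose, 10 µM compound with 0.25% DMSO | Incubation: 48 h exposure, 30 °C | Detection: Culture absorbance at 615 nm | Control set: Amphotericin B at 10 µg/mL as positive control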
RAM network inh: yeast RAM network inhibition | S. cerevisiae dse1pr::URA3 reporter, 5-FOA growth OD615, 2 d; analog-sensitive cbk1-as2 kinase mutant strain | inhibition, % at 50 µM | actives 1.8% (n = 190,000) | AID 868;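 active means inhibition above a set limit, 3 SD over mean compound inhibition, cut at about 8.4% in these data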;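 further: inhibition rescues growth on 5-FOA so higher OD means more RAM inhibition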
Yeast lifespan up: yeast lifespan extension. actives 0.68% (n = 130,000). S. cerevisiae growth with nicotinamide, OD615; deaD strain in restrictive glucose medium. inhibition of the nicotinamide effect, % at 10 µM. AID 775;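 active means inhibition above a set limit, placed 3 SD over the median of all compounds, cut at about 26% in these data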
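Measured by: optical density (absorbance) at 615 nm; System: modified budding yeast, DeaD strain; Medium: restrictive CSMM-D dextrose medium; Timing: 4 h preincubation then 48 h treatment at 30 °C.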
Numbers stand for hits; . = inactive; / = not tested or not shown. Only some compounds are listed: those with a hit (about 2.7% of all), similar ones and a draw of the others.

SMILES	sdo1 growth	Yeast growth inh	RAM network inh	Yeast lifespan up
CCOC(=O)c1c(/N=C/c2cc([N+](=O)[O-])ccc2O)sc(C)c1C	.	61.4	.	.
Clc1ccc(OCc2nnc(SCc3nnc(-c4ccccc4)o3)o2)c(Cl)c1	.	.	9.6	.
O=C(C1=C(O)C(=O)N(CCc2ccccc2)C1c1cccnc1)c1ccco1 (stereo not drawn)	.	.	.	.
CC(C)C(C(=O)O)N1C(=O)/C(=C/c2cccn2C)SC1=S (stereo not drawn)	.	.	.	41.5
O=C(NCc1ccc2c(c1)OCO2)c1ccc(N2CCCCCC2)c([N+](=O)[O-])c1	.	.	.	.
O=C(Nc1ccccc1)NC1CCCCC1	.	.	.	42
COc1cccc(/C=N/NC(N)=S)c1OCc1ccccc1Cl	.	.	8.8	.
Cc1[nH]n(-c2ccccc2)c(=O)c1N=Nc1nccs1	.	.	.	34
COc1cc(OC)cc(C(=O)NCCCN2CCN(CCCNC(=O)c3cc(OC)cc(OC)c3)CC2)c1	.	.	.	40.8
O=C(NC12CC3CC(CC(C3)C1)C2)c1cc([N+](=O)[O-])ccc1N1CCOCC1	/	/	.	/
O=C(CSc1cccc[n+]1[O-])C12CC3CC(CC(C3)C1)C2	/	/	.	/
Cc1ccccc1NC(=S)c1nc2ccccc2[nH]1	.	50	.	.
O=C(Nc1ccccc1)C1=C[C@H](c2coc3ccccc3c2=O)C[C@H](OCc2ccc(CO)cc2)O1	/	/	.	/
CCCN1CCN(S(=O)(=O)c2ccc3c(c2)OCCO3)CC1	/	/	.	/
COc1ccc(NC(=O)CC(c2ccc(F)cc2)c2ccc(OC(C)C)cc2)cc1 (stereo not drawn)	.	.	9.3	.
COc1cccc(/C(C#N)=C/c2c(-c3ccc(Cl)cc3)nc3c(C)cccn23)c1	.	.	.	.
CN(C)CCNC(=O)CNC(=S)N(Cc1ccccc1)Cc1ccccc1F	/	/	.	/
CCCn1c(=O)[nH]c(=O)c2c1nc(-c1ccccc1)n2CCN1CCOCC1	.	.	.	57.1
O=C(O)C1CC=CCC1C(=O)Nc1cccc([N+](=O)[O-])c1 (stereo not drawn)	/	/	9.6	/
CCc1cc2c(=O)c(Oc3ccccc3)c(C)oc2cc1O	.	.	.	69
O=C(O)C1CC=CCC1C(=O)Nc1cccc(F)c1 (stereo not drawn)	.	.	.	.
CNCc1sccc1C	/	/	.	/
CSc1cccc(CN2CCN(Cc3ccc(F)c(F)c3)C(CCO)C2)c1 (stereo not drawn)	/	/	.	/
CCOC(=O)c1sc2nc3c(SCC(=O)O)cc(C(=O)c4ccccc4O)cn3c(=O)c2c1C	/	/	.	/
COc1ccc(N(CC(=O)O)S(=O)(=O)c2ccc(OC)c(OC)c2)cc1	.	.	.	29.3
SMILES	sdo1 growth	Yeast growth inh	RAM network inh	Yeast lifespan up
O=C(Cn1cnc2c(nnn2-c2cccc(Cl)c2)c1=O)NCc1ccccc1	/	/	.	/
CC(C)(C)c1ccc(OCC(=O)NNC(=S)NC(=O)c2ccccc2[N+](=O)[O-])c(Br)c1	.	.	.	31.3
Oc1cccc2ccc(Nc3ccccn3)nc12	.	96.7	.	.
O=Cc1cc2ccccc2nc1SCc1ccc(Cl)cc1	.	.	.	34.1
O=C(Nc1ccc(Cn2cccn2)cc1)c1ccc(COc2cccc(Br)c2)cc1	.	.	9.9	.
c1ccc(CSc2nnc(-c3sccc3-n3cccc3)o2)cc1	.	.	8.7	.
COc1ccc(Cl)cc1NC(=S)NCCSc1ccc(C)cc1	.	.	9.4	.
NC1=NC(=O)/C(=C/c2cn(CCC(=O)O)nc2-c2ccc(Cl)cc2)S1	.	.	8.6	.
CCOc1ccc(N2C(=O)CC(N(Cc3ccco3)C(C)=O)C2=O)cc1 (stereo not drawn)	/	/	.	/
COc1ccc(C(=O)N2N=C(c3cccc(OC)c3)CC2(O)C(F)(F)F)cc1 (stereo not drawn)	.	.	.	.
CC1CCCN(c2ccc(C(=O)NCc3ccc4c(c3)OCO4)cc2[N+](=O)[O-])C1 (stereo not drawn)	.	.	8.5	.
CCOC(=O)C1CCN(CC(=O)Nc2cc(S(=O)(=O)N3CCOCC3)ccc2C)CC1	/	/	.	/
O=C1SC(SCc2ccccc2)=N/C1=C\c1ccco1	.	.	8.8	.
CCCCNC(=S)NCc1ccc2c(c1)cc(C)n2C	.	44.7	.	.
Cc1ccc(S(=O)(=O)NC(C(=O)O)c2ccccc2)cc1 (stereo not drawn)	/	/	.	/
COC(=O)CNC(=S)NC(=O)c1ccc(C(C)(C)C)cc1	/	/	.	/
CCOc1ccc(C(=O)C(CN2CCOCC2)c2ccccc2)cc1 (stereo not drawn)	.	.	.	49.4
Cc1cccc(N(CC(=O)NCCSc2nc3ccccc3s2)S(=O)(=O)c2ccccc2)c1	.	.	10.8	.
Cc1cccc2cc(C#N)c(SCC(=O)NCC3CCCO3)nc12 (stereo not drawn)	.	.	.	/
C=CCNC(=O)NC(=O)COC(=O)/C(C#N)=C/c1ccc(OC)cc1	/	/	.	/
CCn1c(CNC(=O)Cc2ccc(OC)cc2)nnc1SCC(=O)Nc1ccc(C(=O)O)cc1	/	/	8.8	/
Cc1nc2ccccc2nc(C)c1=NO	.	.	.	.
Cn1cc(/C=C(\C#N)C(=O)Nc2ncc(Cc3cccc(Cl)c3)s2)c2ccccc21	.	.	.	.
CCc1nc(SCC(=O)N2CC(=O)Nc3ccccc32)c2c(C)c(C)sc2n1	.	.	.	.
Cc1ccc(NC(=O)CSc2nnc(CNC(=O)c3cccs3)o2)c(C)c1	/	/	.	/
SMILES	sdo1 growth	Yeast growth inh	RAM network inh	Yeast lifespan up
CCOC(=O)CSc1ccc(S(=O)(=O)N2CCC(C)CC2)cc1[N+](=O)[O-]	.	.	10.6	.
CCn1cc(Cl)c(C(=O)N2N=C3/C(=C/c4cccs4)CCCC3C2c2cccs2)n1 (stereo not drawn)	.	.	10.5	/
Cc1ccc(CC2C(=O)N(c3ccc(C)cc3)C(=O)C2C)cc1 (stereo not drawn)	/	/	.	/
CCN1C(=O)/C(=C\c2cn(-c3ccccc3)nc2-c2cccnc2)SC1=S	/	/	.	/
NC(N)=N/N=C/c1ccc(OCc2ccccc2)cc1	.	.	.	.
O=C(CSc1ccccn1)NC1CCCC1	/	/	.	/
O=C(Nc1ccc(Br)cn1)c1cccc(-c2cc3ccccc3oc2=O)c1	.	.	.	75.7
O=C(O)c1cc([N+](=O)[O-])ccc1NCCO	.	.	.	.
O=C(CN1CCCc2ccccc21)Nc1ccc(F)cc1[N+](=O)[O-]	/	/	.	/
CC(C)OC(=O)c1c(NC(=O)CCn2nnc3ccccc32)sc2c1CCCC2	.	.	9.5	.
